Consider 5 compounds from paper PMC10949176 (Clinical and Translational Science, 2024).

Values joined by “and” are separate entries in the source; they are usually repeats but may differ in a detail not shown here. Equal values may be shown once. “Also recorded” adds a separate entry of the source.

One data set has as its target UGT2B7 (Homo sapiens, UniProt P16662). Kind of data set: UGT inhibition in suspension human hepatocytes. Format: cell-based. The conditions noted are these: read-out: Ki,u HHEPs; UGT2B7, Zidovudine 100 μM, unbound.
A further data set addresses UGT1A9 (Homo sapiens, UniProt O60656). Kind of data set: UGT inhibition in suspension human hepatocytes. The following applies: read-out: Ki,u HHEPs; UGT1A9, Propofol 10 μM, unbound. The format is cell-based.
In data set [1] the target is T1, SULT2A1 (Homo sapiens, UniProt Q06520).
T1 sequence (Q06520 1-285): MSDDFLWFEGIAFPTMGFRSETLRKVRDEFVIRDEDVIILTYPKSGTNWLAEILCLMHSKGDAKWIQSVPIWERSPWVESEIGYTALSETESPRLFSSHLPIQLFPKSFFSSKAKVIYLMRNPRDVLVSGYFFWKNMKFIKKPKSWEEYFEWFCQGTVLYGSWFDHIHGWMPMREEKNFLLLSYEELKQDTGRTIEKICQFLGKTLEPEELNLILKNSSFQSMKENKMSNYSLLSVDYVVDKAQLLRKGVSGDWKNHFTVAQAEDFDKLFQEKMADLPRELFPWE
The data set can be described thus: Recombinant SULT inhibition by ABT, SULT2A1. Format: biochemical. The following applies: 1 mM ABT, raloxifene probe substrate, data not shown.

A further data set has as its target UGT1A6 (Homo sapiens, UniProt P19224). The data set can be described thus: UGT inhibition in suspension human hepatocytes. Format: cell-based. The conditions noted are these: UGT1A6, Serotonin 1715 μM, unbound.
For the next data set, the target named is UGT2B15 (Homo sapiens, UniProt P54855). Kind of data set: UGT inhibition in suspension human hepatocytes. The format is cell-based. The conditions noted are these: read-out: Ki,u HHEPs; UGT2B15, Oxazepam 10 μM, unbound.
The target in the next data set is UGT1A3 (Homo sapiens, UniProt P35503). The data set can be described thus: UGT inhibition in suspension human hepatocytes. Format: cell-based. The conditions noted are these: read-out: Ki,u HHEPs; UGT1A3, CDCA 2 μM, unbound.
In a further data set the test system is recombinant SULT1C4. The data set can be described thus: Recombinant SULT inhibition by ABT, SULT1C4. Format: biochemical. The conditions noted are these: 1 mM ABT, raloxifene probe substrate, data not shown.
The next data set relates to recombinant SULT1C2. The data set can be described thus: Recombinant SULT inhibition by ABT, SULT1C2. Format: biochemical. The following applies: 1 mM ABT, raloxifene probe substrate, data not shown.
Another data set has as its system recombinant SULT1A1. Kind of data set: Recombinant SULT inhibition by ABT, SULT1A1. The conditions noted are these: 1 mM ABT, raloxifene probe substrate, data not shown. Format: biochemical.
In the next data set the test system is recombinant SULT2B1. Kind of data set: Recombinant SULT inhibition by ABT, SULT2B1. The format is biochemical. The conditions noted are these: 1 mM ABT, raloxifene probe substrate, data not shown.
For a further data set, the system named is recombinant SULT1B1. The data set can be described thus: Recombinant SULT inhibition by ABT, SULT1B1. Format: biochemical. The following applies: 1 mM ABT, raloxifene probe substrate, data not shown.
The subject of another data set is recombinant SULT1E1. The data set can be described thus: Recombinant SULT inhibition by ABT, SULT1E1. The conditions noted are these: 1 mM ABT, raloxifene probe substrate, data not shown. The format is biochemical.
The target of a further data set is UGT1A4 (Homo sapiens, UniProt P22310). Kind of data set: UGT inhibition in suspension human hepatocytes. Format: cell-based. The following applies: read-out: Ki,u HHEPs; UGT1A4, TFP 1 μM, unbound.
A further data set has as its system recombinant SULT1A3. Kind of data set: Recombinant SULT inhibition by ABT, SULT1A3. The format is biochemical. The conditions noted are these: 1 mM ABT, raloxifene probe substrate, data not shown.
A further data set has as its target UGT1A1 (Homo sapiens, UniProt P22309). The data set can be described thus: UGT inhibition in suspension human hepatocytes. The conditions noted are these: UGT1A1, β‐Estradiol 3 μM, unbound. Format: cell-based.
The test system of data set [2] is palbociclib metabolic pathways in co‐culture human hepatocyte models. Format: in vitro ADME.
The test system of a further data set is palbociclib sulfation. The data set can be described thus: Formation of palbociclib sulfate in Hμrel with ARV-471. The format is cell-based, human.
Data set [3] has as its target T1, SULT2A1. Kind of data set: ARV-471 inhibition of SULT2A1 in Hμrel. The conditions noted are these: Hμrel IC50 (DHEAS formation, SULT2A1), Hμrel model. The format is cell-based. Summed up: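 Hμrel co-culture of mixed-gender, five-donor pooled hepatocytes, acclimated 24 h at 37°C, 5% CO₂, exposed to varying test compound concentrations. […] DHEAS formation was measured and IC50 derived. Mean of three.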

Data set [4] has as its target T1, SULT2A1. The data set can be described thus: ARV-471 inhibition of recombinant SULT2A1. The format is biochemical. The following applies: rSULT2A1 IC50 (DHEAS formation). In a few lines:
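Recombinant human SULT2A1 incubated with varying test compound concentrations. Read-out was formation of DHEAS, with IC50 derived from the concentration response. Mean of three.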

The subject of a further data set is CYP3A. Kind of data set: CYP3A activity in Hμrel with ARV-471. Format: cell-based, human.
The subject of data set [5] is palbociclib intrinsic clearance in Hμrel co‐culture hepatocytes. The data set can be described thus: Impact of ARV-471 on intrinsic clearance of palbociclib in Hμrel. The format is in vitro ADME, human. The following applies: at ~3 μM ARV‐471.
For data set [6] the following is noted: ref https://endpts.com/arvinas‐reports‐delay‐for‐pfizer‐partnered‐protein‐degradation‐program/, cited from earlier work.
Data set [7] relates to CYP3A4 mRNA (marker of PXR). Kind of data set: mRNA induction in sandwich cultured hepatocytes. Format: cell-based, human. The conditions noted are these: RIS qualified donor HH1103, sandwich cultured hepatocytes, 48 h.
Data set [8] is described as follows: Preliminary reaction phenotyping of palbociclib in hepatocytes. Format: in vitro ADME. The following applies: novel approach (manuscript under preparation).
Data set [9] has as its system CYP2B6 mRNA (marker of CAR). Kind of data set: mRNA induction in sandwich cultured hepatocytes. Format: cell-based, human. The following applies: RIS qualified donor HH1103, sandwich cultured hepatocytes, 48 h.
The mark [10] stands for this setting: Hμrel, 1'hydroxylation of midazolam.

Sequence of UGT1A4 (P22310 29-534): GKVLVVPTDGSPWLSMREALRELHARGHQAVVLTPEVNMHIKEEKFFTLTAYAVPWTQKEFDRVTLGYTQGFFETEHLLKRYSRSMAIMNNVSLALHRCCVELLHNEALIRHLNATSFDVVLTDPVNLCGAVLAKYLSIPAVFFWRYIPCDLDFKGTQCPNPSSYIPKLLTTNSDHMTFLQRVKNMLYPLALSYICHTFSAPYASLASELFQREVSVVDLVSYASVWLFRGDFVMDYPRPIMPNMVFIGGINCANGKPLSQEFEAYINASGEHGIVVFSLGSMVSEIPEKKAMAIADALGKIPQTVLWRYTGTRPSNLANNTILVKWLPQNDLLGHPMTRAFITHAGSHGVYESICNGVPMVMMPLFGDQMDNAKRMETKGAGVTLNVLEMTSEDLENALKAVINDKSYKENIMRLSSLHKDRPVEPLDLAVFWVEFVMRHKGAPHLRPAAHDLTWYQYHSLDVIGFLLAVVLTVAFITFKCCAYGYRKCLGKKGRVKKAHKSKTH
Sequence of UGT2B7 (P16662 24-529): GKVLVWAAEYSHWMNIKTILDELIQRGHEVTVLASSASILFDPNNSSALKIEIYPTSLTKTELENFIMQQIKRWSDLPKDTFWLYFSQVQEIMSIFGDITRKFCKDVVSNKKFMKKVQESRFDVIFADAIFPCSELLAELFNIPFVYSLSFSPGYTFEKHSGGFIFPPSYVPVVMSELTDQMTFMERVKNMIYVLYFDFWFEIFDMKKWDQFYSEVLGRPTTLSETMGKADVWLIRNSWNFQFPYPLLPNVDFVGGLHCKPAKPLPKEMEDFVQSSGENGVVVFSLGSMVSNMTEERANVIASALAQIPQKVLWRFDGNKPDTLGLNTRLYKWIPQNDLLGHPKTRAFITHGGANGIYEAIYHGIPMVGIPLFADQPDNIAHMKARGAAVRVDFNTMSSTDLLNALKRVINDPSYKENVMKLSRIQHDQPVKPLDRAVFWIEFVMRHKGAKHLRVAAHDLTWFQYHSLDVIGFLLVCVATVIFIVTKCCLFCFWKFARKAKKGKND
Sequence of UGT1A6 (P19224 27-532): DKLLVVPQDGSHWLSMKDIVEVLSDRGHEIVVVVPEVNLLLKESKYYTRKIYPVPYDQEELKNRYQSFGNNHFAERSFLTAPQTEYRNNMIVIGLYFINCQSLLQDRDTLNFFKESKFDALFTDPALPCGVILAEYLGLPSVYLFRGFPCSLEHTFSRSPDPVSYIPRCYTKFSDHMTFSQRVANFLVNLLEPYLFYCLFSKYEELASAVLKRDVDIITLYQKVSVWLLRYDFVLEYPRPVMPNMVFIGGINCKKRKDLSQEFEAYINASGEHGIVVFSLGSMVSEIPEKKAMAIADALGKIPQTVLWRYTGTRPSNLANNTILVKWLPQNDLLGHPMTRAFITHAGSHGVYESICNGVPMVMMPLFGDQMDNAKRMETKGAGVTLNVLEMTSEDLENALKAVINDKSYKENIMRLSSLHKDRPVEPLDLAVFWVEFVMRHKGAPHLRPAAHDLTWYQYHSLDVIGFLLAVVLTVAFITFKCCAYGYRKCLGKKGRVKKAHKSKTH
Sequence of UGT2B15 (P54855 24-530): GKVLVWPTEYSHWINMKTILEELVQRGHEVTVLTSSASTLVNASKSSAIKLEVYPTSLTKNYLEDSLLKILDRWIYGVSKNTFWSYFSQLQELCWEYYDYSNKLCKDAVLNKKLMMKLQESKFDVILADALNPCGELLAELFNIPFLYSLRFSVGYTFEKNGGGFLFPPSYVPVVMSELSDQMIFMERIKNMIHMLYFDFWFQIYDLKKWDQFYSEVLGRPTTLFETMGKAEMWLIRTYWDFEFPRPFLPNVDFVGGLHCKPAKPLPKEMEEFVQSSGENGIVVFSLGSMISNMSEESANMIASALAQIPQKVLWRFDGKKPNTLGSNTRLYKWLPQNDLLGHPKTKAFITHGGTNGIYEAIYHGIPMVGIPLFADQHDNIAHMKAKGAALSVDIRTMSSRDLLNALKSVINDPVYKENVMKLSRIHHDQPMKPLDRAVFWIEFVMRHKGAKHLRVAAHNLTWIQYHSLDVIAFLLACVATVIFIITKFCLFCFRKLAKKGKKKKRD
Sequence of UGT1A9 (O60656 26-530): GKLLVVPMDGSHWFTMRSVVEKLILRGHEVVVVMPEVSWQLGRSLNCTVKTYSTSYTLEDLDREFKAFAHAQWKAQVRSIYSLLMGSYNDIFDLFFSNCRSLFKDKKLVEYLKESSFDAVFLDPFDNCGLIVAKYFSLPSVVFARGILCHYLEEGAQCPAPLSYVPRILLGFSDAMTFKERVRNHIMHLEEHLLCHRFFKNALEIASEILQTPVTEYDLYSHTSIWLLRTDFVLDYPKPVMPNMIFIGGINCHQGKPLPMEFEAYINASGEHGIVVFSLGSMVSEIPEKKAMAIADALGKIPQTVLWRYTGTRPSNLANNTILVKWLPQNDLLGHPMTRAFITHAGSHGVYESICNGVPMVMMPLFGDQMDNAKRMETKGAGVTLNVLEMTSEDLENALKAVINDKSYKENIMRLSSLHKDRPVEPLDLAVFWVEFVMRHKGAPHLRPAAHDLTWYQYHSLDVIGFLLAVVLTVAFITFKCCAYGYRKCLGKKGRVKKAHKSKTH
Sequence of UGT1A1 (P22309 26-533): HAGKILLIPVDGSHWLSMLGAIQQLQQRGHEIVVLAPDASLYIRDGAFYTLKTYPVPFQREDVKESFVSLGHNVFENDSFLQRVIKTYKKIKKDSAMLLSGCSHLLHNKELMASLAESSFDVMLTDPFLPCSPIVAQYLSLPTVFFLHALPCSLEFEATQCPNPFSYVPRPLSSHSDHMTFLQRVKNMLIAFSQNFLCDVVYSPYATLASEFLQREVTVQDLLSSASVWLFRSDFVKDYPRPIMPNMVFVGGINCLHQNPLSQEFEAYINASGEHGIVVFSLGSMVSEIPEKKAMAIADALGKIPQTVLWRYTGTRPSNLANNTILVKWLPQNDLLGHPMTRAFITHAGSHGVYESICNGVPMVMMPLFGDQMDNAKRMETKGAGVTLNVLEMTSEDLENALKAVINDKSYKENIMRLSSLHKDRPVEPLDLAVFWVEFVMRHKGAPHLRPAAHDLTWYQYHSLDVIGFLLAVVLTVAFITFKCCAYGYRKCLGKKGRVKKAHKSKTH
Sequence of UGT1A3 (P35503 29-534): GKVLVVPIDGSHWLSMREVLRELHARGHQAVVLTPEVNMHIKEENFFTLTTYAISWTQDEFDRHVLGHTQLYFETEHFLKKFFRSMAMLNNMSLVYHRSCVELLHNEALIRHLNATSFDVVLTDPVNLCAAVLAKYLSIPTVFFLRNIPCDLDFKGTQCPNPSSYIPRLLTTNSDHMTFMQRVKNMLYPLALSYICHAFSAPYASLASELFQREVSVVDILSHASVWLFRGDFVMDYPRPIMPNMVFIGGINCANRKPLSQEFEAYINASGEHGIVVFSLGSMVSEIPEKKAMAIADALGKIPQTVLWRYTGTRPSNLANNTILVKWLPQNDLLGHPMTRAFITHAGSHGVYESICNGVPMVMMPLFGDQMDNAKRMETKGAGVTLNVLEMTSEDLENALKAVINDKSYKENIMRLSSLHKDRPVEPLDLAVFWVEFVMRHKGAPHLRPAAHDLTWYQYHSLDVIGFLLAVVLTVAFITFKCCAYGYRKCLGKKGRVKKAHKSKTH

On to `Nn1nnc2ccccc21` [ABT, Aminobenzotriazole], for which the Ki on UGT2B7 is 5.45 mM; on UGT1A9, 4.58 mM; on UGT2B15, above 20 mM; at UGT1A3, 6.03 mM; at UGT1A4, 2.52 mM. In addition, the “inhibition of SULT2A1” value on SULT2A1 [1] is recorded as “No significant inhibition”. In addition, the “Ki,u HHEPs” value on UGT1A6 and on UGT1A1 was “No inhibition” throughout. Moreover, the “inhibition of SULT1C4” value with recombinant SULT1C4 is reported as “No significant inhibition”. Further, the “inhibition of SULT1C2” value with recombinant SULT1C2 is “No significant inhibition”. In addition, the “inhibition of SULT1A1” value with recombinant SULT1A1 is given as “No significant inhibition”. Also, in the data set on recombinant SULT2B1, the “inhibition of SULT2B1” value is listed as “No significant inhibition”. For the same compound, the “inhibition of SULT1B1” value in the data set on recombinant SULT1B1 is “No significant inhibition”. Besides, the “inhibition of SULT1E1” value with recombinant SULT1E1 is “No significant inhibition”. In the data set on recombinant SULT1A3, the “inhibition of SULT1A3” value is listed as “No significant inhibition”.
Take `O=C1CC[C@H](N2Cc3cc(N4CCN(CC5CCN(c6ccc([C@@H]7c8ccc(O)cc8CC[C@@H]7c7ccccc7)cc6)CC5)CC4)ccc3C2=O)C(=O)N1` [ARV-471]: the “glucuronide metabolism of palbociclib” value in data set [2] (Hμrel and TruVivo, 5 μM palbociclib, 20 μM ARV‐471) is reported as “completely inhibited”. Moreover, in data set [2] (based on MS ionization and summed metabolite area ratios, 20 μM ARV‐471), the “inhibition of metabolic clearance accounted for by glucuronide metabolism” value is recorded as “up to 50%”. Also, the “effect on palbociclib sulfation over the time course” value with palbociclib sulfation is reported as “apparent activation”. Further, the IC50 against SULT2A1 [3] and at SULT2A1 [4] was above 0.035 mM throughout. In addition, in the data set on CYP3A (setting [10]), the “direct inhibition of CYP3A activity” value is reported as “no direct inhibition; also recorded: no direct or time‐dependent inhibition”. In addition, the “time‐dependent inhibition of CYP3A” value with CYP3A (setting [10]) is listed as “no direct or time‐dependent inhibition”. For the same compound, the “Emax, increase in midazolam activity (CYP3A induction)” value in the data set on CYP3A (Hμrel, concentration and time‐dependent increase) is given as 3.8 fold. Besides, the EC50 in the data set with CYP3A (human, Hμrel co-culture hepatocytes, probe midazolam (1'-hydroxylation)) came out at 0.00025 mM. Also, the “increase in palbociclib exposure recapitulated from Clint inhibition” value in [5] is 50%. The “increase in palbociclib exposure (area under the curve)” value in [6] (co‐administration of palbociclib with ARV‐471, phase Ib) is ~ 50% and 50%. For the same compound, the “adverse event with increased palbociclib exposure” value in data set [6] (palbociclib with ARV‐471, phase Ib) is “grade 3/4 neutropenia”.
On to `CC(=O)N1CCN(c2ccc(OCC3COC(Cn4ccnc4)(c4ccc(Cl)cc4Cl)O3)cc2)CC1` (stereo not shown) [ketoconazole], for which the “CYP3A4 induction Emax” value in data set [7] is 2 fold.
As for `CC(=O)c1c(C)c2cnc(Nc3ccc(N4CCNCC4)cn3)nc2n(C2CCCC2)c1=O` [palbociclib], the “Clint at 5 μM compared with 0.045 μM” value in data set [2] (co-culture hepatocytes, suggesting saturation of metabolic clearance) is recorded as “reduced”. Further, the “share of palbociclib clearance by glucuronidation” value in data set [8] was 25%–30%.
Regarding `C=C[C@H]1C[N@@]2CC[C@H]1C[C@@H]2[C@@H](O)c1ccnc2ccc(OC)cc12` [quinidine], the “CYP2B6 induction (result in words)” value in data set [9] is listed as “did not induce”.

A word on the Ki: it is the equilibrium dissociation constant of an inhibitor or competing ligand from its target. Broadly, the IC50 is the concentration at which inhibition is half-maximal. Usually EC50 stands for the concentration that produces a half-maximal response. Read a low EC50 as higher potency in that assay.
